Data set [1] in a line: Inhibition of EGFR del19/T790M/C797S triple mutant in mouse BAF3 cells assessed as reduction in cell proliferation incubated for 72 hrs by Celltiter-Glo luminescent cell viability assay. It counts as cell-based. As to conditions: BaF3, 72 h. A digest of the protocol: (§1)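 Murine Ba/F3 cells retrovirally transduced with GFP plus EGFR wt, del19 or del19/T790M/C797S, then puromycin-selected. Mutant lines were made IL-3-independent; wt line grown on EGF without IL-3. EGFR-independent control cells carried GFP-only vector and were kept in IL-3. Seeded at 5x10³/100 µl, treated 72 h at 37 °C, viability read by CellTiter-Glo luminescence. Technical and biological triplicates. Geometric mean of ≥3 independent runs. Selectivity ratio = wt IC50 / del19/T790M/C797S IC50.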
In general terms: In ATP-based viability assays light output follows the ATP content of the culture.

The next data set has as its system BaF3. In words: Cytotoxicity against mouse BAF3 cells incubated for 72 hrs by Celltiter-Glo luminescent cell viability assay. It counts as cell-based. As to conditions: BaF3, 72 h. The essentials:
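Mutant lines were made IL-3-independent; wt line grown on EGF without IL-3. EGFR-independent control cells carried GFP-only vector and were kept in IL-3. Seeded at 5x10³/100 µl, treated 72 h at 37 °C, viability read by CellTiter-Glo luminescence. Technical and biological triplicates. Geometric mean of ≥3 independent runs.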

Data set [2] is described as follows: Aqueous solubility of compound in McIlvaine buffer at 1 mg/ml at pH 6.8 by HPLC-DAD/UV analysis. It counts as physicochemical. The essentials:
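Solid compound dispensed at 1 mg/mL into aqueous McIlvaine buffer (pH 6.8). Reference sample dissolved in acetonitrile/water (1:1). Dissolved concentration quantified by HPLC-DAD/UV.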

The nature of data set [3]: Apparent permeability of compound at pH 7.4 by LC-MS based PAMPA method. It is filed as ADME. The essentials: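 PAMPA at pH 7.4. A microfilter disc coated with immobilized artificial phospholipid membrane layers separates donor and acceptor chambers. Compound concentrations in both chambers are followed over time by LC/MS and compared with the donor concentration before incubation.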
In general terms: PAMPA measures passive passage across an artificial lipid membrane.

Data set [4] deals with PC-9. In words: Antiproliferative activity against human PC9 cells harboring EGFR del19/T790M/C797S triple mutant incubated for 96 hrs by Celltiter-Glo luminescent cell viability assay. As to conditions: PC-9, 96 h. It is filed as functional, cell-based. The essentials: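 Cells plated in 96-well plates (A431 5000/well in DMEM + 10% FBS + sodium pyruvate; PC-9 del19/T790M/C797S 2000/well in RPMI + 10% FBS). Compound added 24 h after plating, then 96 h at 37°C, 5% CO2. Viability read by CellTiter-Glo luminescence, normalised to DMSO-treated cells, IC50 fitted. Technical and biological triplicates.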

In another data set the test system is A-431. Put plainly: Antiproliferative activity against human A431 cells harboring EGFR wild type incubated for 96 hrs by Celltiter-Glo luminescent cell viability assay. It counts as functional, cell-based. As to conditions: A-431, 96 h.
Data set [5] is described as follows: Inhibition of EGFR del19 mutant in mouse BAF3 cells incubated for 72 hrs by Celltiter-Glo luminescent cell viability assay. It is filed as cell-based. The following applies: BaF3, 72 h. The essentials:
as §1

Data set [6] in a line: Volume of distribution in NMRI mouse at 10 mg/kg, po or 1 mg/kg, iv. As to conditions: in vivo. It is filed as ADME, organism-based. A digest of the protocol:
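NMRI mice (n=3 per group) dosed orally at 10 mg/kg or intravenously at 1 mg/kg. Five plasma samples per mouse at set time points. Plasma protein precipitated with acetonitrile, compound quantified by LC-MS/MS against a calibration curve.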

The test system of data set [7] is PC-9. In words: Antitumor activity against human PC9 cells harboring del19/T790M/C797S triple mutant xenografted in BomTac:NMRI-Foxn1nu mouse assessed as tumor growth inhibition at 10 mg/kg, po qd administered for 19 days relative to control. It counts as functional. The following applies: PC-9, po, 456 h, read-out: TGI. A digest of the protocol:
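Female BomTac:NMRI-Foxn1nu mice, 6-8 weeks old, implanted s.c. with 5×10⁶ PC-9 del19/T790M/C797S cells. Randomized by tumor size on day 7 (N=8 per treated group, N=10 vehicle). […] Tumor size and body weight measured three times weekly. Tumor volumes compared by one-sided decreasing Mann–Whitney test.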
(In xenograft studies the graft and the host belong to different species.)

Data set [8] is described as follows: Protein binding in mouse plasma assessed as free fraction after 3 hrs by HPLC-MS/MS-based equilibrium dialysis method. It counts as ADME, cell-free. The essentials:
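Equilibrium dialysis of compound-spiked plasma against Soerensen buffer (pH 7.4) for 3 hours at 37°C. Compound levels in the plasma and buffer sides quantified by HPLC/MS-MS to give the bound and free fractions.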

For data set [9], the target named is Epidermal growth factor receptor (Homo sapiens, UniProt P00533). Put plainly: Inhibition of human recombinant GST-tagged wild type EGFR expressed in baculovirus expression system assessed as decrease in phosphorylation of ULight-poly-GT using ULight-poly-GT as substrate incubated for 90 mins in presence of ATP by TR-FRET LANCE assay.
Data set [10] has as its target T1, Epidermal growth factor receptor (Homo sapiens, UniProt P00533, C797S/EX19DEL/T790M). Put plainly: Inhibition of GST-fusion tagged EGFR del19/T790M/C797S triple mutant (unknown origin) (696 to 1022 residues) expressed in insect cells assessed as decrease in phosphorylation of ULight-poly-GT using poly-GT as substrate in presence of ATP.
For data set [11], the target named is Epidermal growth factor receptor (Homo sapiens, UniProt P00533, C797S/L858R/T790M). Put plainly: Inhibition of GST-fusion tagged EGFR L858R/T790M/C797S triple mutant (unknown origin) (696 to 1022 residues) expressed in insect cells assessed as decrease in phosphorylation of ULight-poly-GT using poly-GT as substrate in presence of ATP.
The target of data set [12] is T1, Epidermal growth factor receptor. Put plainly: Inhibition of phosphorylated EGFR del19/T790M/C797S triple mutant (unknown origin) expressed in mouse BaF3 cells incubated for 4 hrs by Alphascreen assay. It is filed as cell-based.
The nature of data set [13]: Selectivity index, ratio of IC50 for antiproliferative activity against mouse BAF3 cells harboring wild type EGFR to IC50 for antiproliferative activity against mouse BAF3(transformed) cells harboring EGFR del19/T790M/C797S triple mutant incubated for 72 hrs by Celltiter-Glo luminescent cell viability assay. It is filed as functional. A digest of the protocol: as §1

The nature of data set [14]: Hepatic clearance in human cryopreserved hepatocytes at 1 uM measured after 240 mins by LC-MS/MS analysis relative to hepatic blood flow. It counts as ADME, cell-based, Hepatocyte. As to conditions: read-out: CLH. The essentials:
(§2)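 Compound (1 µM) incubated with cryopreserved hepatocytes. Depletion followed over 240 min by LC/MS/MS quantitation. In vivo hepatic clearance predicted with the well-stirred model and expressed as percent of hepatic blood flow (%QH).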

Data set [15] can be described thus: Hepatic clearance in mouse cryopreserved hepatocytes at 1 uM measured after 240 mins by LC-MS/MS analysis relative to hepatic blood flow. It counts as ADME, cell-based, Hepatocyte. As to conditions: read-out: CLH. The essentials:
as §2

Data set [16] can be described thus: Protein binding in human plasma assessed as free fraction after 3 hrs by HPLC-MS/MS-based equilibrium dialysis method. It is filed as ADME, cell-free. A digest of the protocol:
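Equilibrium dialysis: human plasma spiked with compound and dialyzed against Soerensen buffer (pH 7.4) for 3 h at 37 °C. Compound in plasma and buffer quantified by HPLC/MS-MS to calculate binding and free fraction.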

The species named for a further data set is Homo sapiens. Put plainly: Selectivity ratio of IC50 for inhibition of human recombinant GST-tagged wild type EGFR expressed in baculovirus expression system to IC50 for inhibition of GST-fusion tagged EGFR del19/T790M/C797S triple mutant (unknown origin) (696 to 1022 residues) expressed in insect cells. The essentials: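 TR-FRET kinase assays on ULight-poly-GT substrate (200 nM) with ATP 100 µM, final enzyme 1.5 nM (wt) or 15 nM (del746-750/T790M/C797S). Buffer was HEPES pH 7.3, MgCl2, EGTA, Tween 20, DTT. Reaction ran 90 min at room temperature and was stopped with EDTA plus Eu-anti-pTyr antibody, read after 60 min. Top concentration 100 µM with eleven fivefold dilutions in duplicate. IC50 from a 4-parameter logistic fit; ratio is wt IC50 over mutant IC50.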

Converted amounts (≈) assume the structure as drawn. Bounds are passed on as bounds.

Results on twelve molecules are retold here after ChEMBL document CHEMBL4321840, “Start Selective and Rigidify: The Discovery Path toward a Next Generation of EGFR Tyrosine Kinase Inhibitors” (J Med Chem, 2019).

For orientation: IC50 means the concentration needed to halve the response being measured. By solubility is commonly meant the dissolved amount per volume that the medium holds. Low values mean little dissolved substance, high ones much dissolved substance. What is called Papp is the rate of passage across a membrane or cell layer, normalised by area and donor concentration. In general, fraction unbound refers to free concentration divided by total concentration.

T1 sequence (P00533 whole entry, looked up, stated change not applied, the tested form may be a part): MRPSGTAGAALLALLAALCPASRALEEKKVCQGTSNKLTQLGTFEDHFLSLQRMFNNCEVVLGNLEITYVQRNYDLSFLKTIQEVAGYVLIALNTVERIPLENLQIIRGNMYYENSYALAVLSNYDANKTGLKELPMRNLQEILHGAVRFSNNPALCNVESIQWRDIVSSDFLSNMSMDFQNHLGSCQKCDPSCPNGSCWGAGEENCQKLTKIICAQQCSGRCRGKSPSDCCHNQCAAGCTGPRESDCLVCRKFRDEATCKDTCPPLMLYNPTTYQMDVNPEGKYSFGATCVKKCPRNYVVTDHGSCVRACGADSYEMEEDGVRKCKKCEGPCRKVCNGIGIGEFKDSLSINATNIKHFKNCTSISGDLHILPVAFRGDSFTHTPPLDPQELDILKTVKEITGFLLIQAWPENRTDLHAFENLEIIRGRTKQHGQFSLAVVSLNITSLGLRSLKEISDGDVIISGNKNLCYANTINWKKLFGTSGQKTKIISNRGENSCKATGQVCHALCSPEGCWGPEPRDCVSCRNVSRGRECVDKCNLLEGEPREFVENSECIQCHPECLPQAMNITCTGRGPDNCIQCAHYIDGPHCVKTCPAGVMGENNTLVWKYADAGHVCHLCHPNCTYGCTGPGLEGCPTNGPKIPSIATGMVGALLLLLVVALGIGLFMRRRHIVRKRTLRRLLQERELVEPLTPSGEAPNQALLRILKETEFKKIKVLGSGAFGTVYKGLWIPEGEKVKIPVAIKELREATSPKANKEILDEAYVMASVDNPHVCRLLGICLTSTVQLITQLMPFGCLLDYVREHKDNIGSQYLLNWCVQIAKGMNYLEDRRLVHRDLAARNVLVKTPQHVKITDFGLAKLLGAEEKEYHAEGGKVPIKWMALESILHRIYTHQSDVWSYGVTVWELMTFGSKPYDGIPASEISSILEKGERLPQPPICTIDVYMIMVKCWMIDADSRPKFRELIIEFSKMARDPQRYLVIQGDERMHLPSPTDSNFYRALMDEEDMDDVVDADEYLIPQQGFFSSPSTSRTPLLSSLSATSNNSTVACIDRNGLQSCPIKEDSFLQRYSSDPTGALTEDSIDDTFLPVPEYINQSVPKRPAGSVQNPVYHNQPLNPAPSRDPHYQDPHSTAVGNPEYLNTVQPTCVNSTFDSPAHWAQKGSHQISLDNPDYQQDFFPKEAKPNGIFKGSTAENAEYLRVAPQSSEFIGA
Sequence of Epidermal growth factor receptor (Homo sapiens, UniProt P00533) (P00533 whole entry, the tested form may be a part): as the sequence (P00533 whole entry, looked up, stated change not applied, the tested form may be a part) above
Sequence of Epidermal growth factor receptor (Homo sapiens, UniProt P00533, C797S/L858R/T790M) (P00533 25-1210 T790M/C797S/L858R limits assumed): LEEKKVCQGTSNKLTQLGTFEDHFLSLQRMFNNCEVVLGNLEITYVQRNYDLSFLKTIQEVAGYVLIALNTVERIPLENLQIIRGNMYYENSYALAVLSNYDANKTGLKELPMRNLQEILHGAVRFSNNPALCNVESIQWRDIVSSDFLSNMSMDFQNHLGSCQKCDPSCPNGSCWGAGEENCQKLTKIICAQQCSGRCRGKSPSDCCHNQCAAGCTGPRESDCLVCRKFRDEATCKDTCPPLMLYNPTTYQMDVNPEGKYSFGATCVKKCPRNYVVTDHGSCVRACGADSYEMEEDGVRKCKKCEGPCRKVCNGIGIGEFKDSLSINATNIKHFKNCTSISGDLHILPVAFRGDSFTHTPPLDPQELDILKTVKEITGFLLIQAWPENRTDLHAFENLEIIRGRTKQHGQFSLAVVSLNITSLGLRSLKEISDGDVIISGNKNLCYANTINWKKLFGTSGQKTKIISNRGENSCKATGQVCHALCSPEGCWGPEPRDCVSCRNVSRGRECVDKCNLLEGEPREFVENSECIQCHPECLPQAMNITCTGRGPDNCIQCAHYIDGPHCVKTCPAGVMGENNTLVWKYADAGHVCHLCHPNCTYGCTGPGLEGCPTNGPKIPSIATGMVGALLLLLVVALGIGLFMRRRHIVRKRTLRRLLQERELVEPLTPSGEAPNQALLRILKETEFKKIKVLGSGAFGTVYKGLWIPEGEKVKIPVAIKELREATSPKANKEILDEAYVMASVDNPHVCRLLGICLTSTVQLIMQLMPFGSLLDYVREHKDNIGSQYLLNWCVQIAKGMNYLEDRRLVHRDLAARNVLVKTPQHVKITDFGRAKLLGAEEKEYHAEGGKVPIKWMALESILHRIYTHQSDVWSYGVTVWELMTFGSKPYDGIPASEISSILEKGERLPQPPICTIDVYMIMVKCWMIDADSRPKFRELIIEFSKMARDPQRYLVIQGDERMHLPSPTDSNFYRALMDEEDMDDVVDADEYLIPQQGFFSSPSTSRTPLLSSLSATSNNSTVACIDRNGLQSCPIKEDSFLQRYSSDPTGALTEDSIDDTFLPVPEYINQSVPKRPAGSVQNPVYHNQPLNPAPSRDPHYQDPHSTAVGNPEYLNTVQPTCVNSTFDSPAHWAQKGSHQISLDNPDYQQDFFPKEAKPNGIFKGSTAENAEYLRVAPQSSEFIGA

Turning to `Cc1cc2cc(n1)-c1cnn(C)c1OCCC[C@@H](C)CN1/C(=N/C2=O)Nc2ccc(CN3CCN(C)CC3)cc21`, the IC50 in data set [1] was 0.2 nM; with BaF3, 1100 nM; in the data set with PC-9 [4], 1.3 nM; in the data set on A-431, 200 nM; in data set [5], 1 nM. Further, the solubility in [2] worked out at 95 µg/mL (≈ 175 µM). Besides, the Papp in data set [3] was 5.3 ×10⁻⁶ cm/s. The molecule also displayed a Vd in data set [6] of 4.2 L/kg. In addition, the inhibition in vivo at 10 mg/kg in the data set on PC-9 [7] came to 121%.
In the case of `C=CC(=O)Nc1cc(Nc2nccc(-c3cn(C)c4ccccc34)n2)c(OC)cc1N(C)CCN(C)C` [OSIMERTINIB], the IC50 in data set [1] was 780 nM; with BaF3 it was 1100 nM; in the data set on PC-9 [4], greater than 1000 nM. In addition, in data set [2], the solubility came to 86 µg/mL (≈ 172 µM). In addition, the fraction unbound at 3 h in data set [8] was less than 0.1. Moreover, the Papp in data set [3] came to 2.7 ×10⁻⁶ cm/s.
Regarding `CC(C)(O)Cn1/c(=N/C(=O)c2ccnc(-c3cccnc3)c2)[nH]c2ccccc21`, the IC50 in data set [1] is 270 nM.
On to `Cn1cc(-c2cc(C(=O)/N=c3\[nH]c4ccccc4n3CC(C)(C)O)ccn2)cn1`, for which the IC50 is greater than 100 µM in data set [9]; 72 nM in data set [10]; 519 nM in data set [11]; 43 nM in [12]; 333 nM in data set [1]; 8900 nM with BaF3.
`Cc1cc2cc(n1)-c1cnn(C)c1OCCC[C@@H](C)CN1/C(=N/C2=O)Nc2ccccc21`: the IC50 in data set [12] is 0.8 nM; in data set [1], 1 nM; in the data set with BaF3, 1000 nM. Besides, the “Ratio IC50” value in [13] is listed as greater than 1000. In data set [2], this molecule yielded a solubility of less than 0.1 µg/mL. Also, the hepatic extraction ratio at 4 h, 1 µM amounted to 0.12 in data set [14] and 0.47 in data set [15]. In addition, the fraction unbound at 3 h in data set [8] was less than 0.3; in data set [16] it was 0.5. Also, the Papp in data set [3] was found to be 0.2 ×10⁻⁶ cm/s.
Regarding `CC(C)(O)Cn1/c(=N/C(=O)c2cccc(-c3cccnc3)c2)[nH]c2ccccc21`, the IC50 in [9] was greater than 100 µM; in [10], 173 nM; in data set [11] it was 2700 nM; in data set [12], 1400 nM.
As for `CC(C)(O)Cn1/c(=N/C(=O)c2cc(F)cc(-c3cccnc3)c2)[nH]c2ccccc21`, the IC50 was greater than 100 µM in data set [9], 250 nM in [10], 2100 nM in data set [11] and 790 nM in [12]. Also, the Ratio IC50 in the data set filed under Homo sapiens is greater than 400.
In the case of `CC(C)(O)Cn1/c(=N/C(=O)c2ccnc(-c3ccccc3)c2)[nH]c2ccccc21`, the IC50 in [9] is greater than 100 µM; in data set [10] it was 35 nM; in data set [12] it was 22 nM; in [1], 150 nM; in the data set on BaF3, greater than 25000 nM.
Turning to `O=C1/N=C2\Nc3ccccc3N2CCCCCOc2ccccc2-c2cc1ccn2`, the IC50 in [12] turned out to be 3 nM; in [1], 27 nM; in the data set with BaF3 it was 1600 nM. In addition, the “Ratio IC50” value in [13] came to 48.
With `Cc1cc2cc(n1)-c1cnn(C)c1OCCCCCN1/C(=N/C2=O)Nc2ccccc21`, the IC50 amounted to 1 nM in [12], 5 nM in data set [1] and 1700 nM in the data set with BaF3. In addition, the “Ratio IC50” value in data set [13] was 460.
On to `Cn1ncc2c1OCCCCCN1/C(=N/C(=O)c3cc(F)nc-2c3)Nc2ccccc21`, for which the IC50 worked out at 1.2 nM in [12], 6 nM in [1] and 330 nM with BaF3. Further, the “Ratio IC50” value in [13] was found to be 45.
In the case of `COc1ccncc1-c1cc(C(=O)/N=c2\[nH]c3ccccc3n2CC(C)(C)O)ccn1`, the IC50 in [10] was no more than 3 nM; in data set [12], 1 nM; in [1] it was 51 nM; in the data set with BaF3, 990 nM.
